# ChEMBL document CHEMBL6083194, “Discovery and evaluation of 3-(2-isocyanobenzyl)-1H-indole derivatives as potential quorum sensing inhibitors for the control of Pseudomonas aeruginosa infections in vitro” (RSC Med Chem, 2024)
# Active and inactive are the calls of the source. The rule behind the calls is not given here.
# Columns and labels:
# Pseudomonas aeruginosa [1] = experiment: Downregulation of sdhB gene expression in Pseudomonas aeruginosa PAO1 assessed as fold decrease at 25 ug/ml by RT-qPCR analysis; format: functional; conditions: dose 25 µg/ml
# Pseudomonas aeruginosa [2] = experiment: Downregulation of rhlR gene expression in Pseudomonas aeruginosa PAO1 assessed as fold decrease at 25 ug/ml by RT-qPCR analysis; format: functional; conditions: dose 25 µg/ml
# [3] = Inhibition of quorum sensing system in Pseudomonas aeruginosa PAO1
# Outline: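 Plate screen. CV026 grown overnight in LB with 50 μg ml−1 kanamycin; 15 μl seeded into 15 ml LB agar (1.0% agarose) containing 20 μM C4-HSL. PAO1 plates run in parallel. Test colonies inoculated by toothpick, incubated overnight at 37 °C. Ring of colourless viable cells around the colony scored as inhibition.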
# Pseudomonas aeruginosa [4] = experiment: Inhibition of biofilm formation in Pseudomonas aeruginosa PAO1 incubated for 24 hrs crystal violet staining based SEM assay; format: functional, organism-based
# Pseudomonas aeruginosa [5] = experiment: Inhibition of biofilm formation in Pseudomonas aeruginosa PAO1 at 1/2 times MIC incubated for 24 hrs crystal violet staining based SEM assay; format: functional
# Pseudomonas aeruginosa [6] = experiment: Inhibition of pyocyanin production in Pseudomonas aeruginosa PAO1 at 1/2 time MIC incubated for 18 hrs; format: functional
# Outline: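 Overnight PAO1 in LB diluted to OD600 = 0.05, subcultured 5–7 h to mid-log, rediluted to OD600 = 0.05. 5 mL with compound grown 18 h at 37 °C, 200 rpm. Supernatant extracted with 3 mL chloroform, back-extracted into 0.2 M HCl, absorbance at 520 nm.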
# Pseudomonas aeruginosa [7] = experiment: Inhibition of rhamnolipid production in Pseudomonas aeruginosa PAO1 at 1/2 to 1/4 times MIC by orcinol method; format: functional, organism-based
# Outline: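 Overnight PAO1 diluted 1:100 into LB with compound, 37 °C, 180 rpm; DMSO control. Supernatant (100 μL) mixed with 900 μL 0.19% orcinol in 53% H2SO4, heated 30 min at 80 °C, cooled, read at 421 nm.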
# Pseudomonas aeruginosa [8] = experiment: Antibacterial activity against Pseudomonas aeruginosa PAO1 assessed as bacterial growth inhibition at 6.25 to 25 ug/ml by serial dilution method; format: functional, organism-based; conditions: dose 6.25-25 µg/ml
# Outline: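 PAO1 in LB, 37 °C. MIC by CLSI 2-fold serial dilution in Mueller–Hinton broth, inoculum 1–5 × 10^5 CFU mL−1, DMSO stocks. Growth curves: overnight culture diluted to OD600 = 0.05, subcultured to mid-log, rediluted to OD600 = 0.05, 3 mL with compound; OD620 read at 1, 3, 5, 7, 9, 11 and 24 h at 37 °C; DMSO negative control.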
# [9] = Inhibition of quorum sensing system in Pseudomonas aeruginosa PAO1 assessed as reduction in C4-HSL level at 12.5 ug/ml incubated for 24 hrs by LC-MS/MS method; conditions: dose 12.5 µg/ml
# [10] = Inhibition of quorum sensing system in Pseudomonas aeruginosa PAO1 assessed as reduction in 3-oxo-C12-HSL level at 25 ug/ml incubated for 24 hrs by LC-MS/MS method; conditions: dose 25.0 µg/ml
# [11] = Inhibition of quorum sensing system in Pseudomonas aeruginosa PAO1 assessed as reduction in 3-oxo-C12-HSL level at 12.5 ug/ml incubated for 24 hrs by LC-MS/MS method; conditions: dose 12.5 µg/ml
# Pseudomonas aeruginosa [12] = experiment: Inhibition of biofilm formation in Pseudomonas aeruginosa PAO1 at 6.25 ug/ml incubated for 24 hrs crystal violet staining based assay; format: functional
# Outline: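 PAO1 grown statically for 24 h in LB ± compound in 24-well plates. Planktonic cells removed; attached cells stained with 0.05% crystal violet, rinsed, dissolved in 95% ethanol, read at OD570. DMSO negative, resveratrol positive control; SD from three independent experiments.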
# Pseudomonas aeruginosa [13] = experiment: Anti-virulence effect in Pseudomonas aeruginosa PAO1 assessed as inhibition of pyocyanin production; format: functional, organism-based
# Outline: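 Overnight PAO1 culture in LB at 37 °C, diluted to OD600 0.05 and subcultured 5–7 h to mid-log phase, then re-diluted to OD600 0.05. Grown 18 h at 37 °C and 200 rpm with compound (6.25, 12.5, 25 μg mL−1) or DMSO. Supernatant extracted into chloroform, back-extracted into 0.2 M HCl, read at 520 nm.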
# Pseudomonas aeruginosa [14] = experiment: Anti-virulence effect in Pseudomonas aeruginosa PAO1 assessed as inhibition of rhamnolipid production at 25 ug/ml; format: functional; design: scale not given: the % may be the effect or the level left; conditions: dose 25 µg/ml
# Outline: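 PAO1 culture supernatant from growth with compound (6.25–25 μg mL−1) at 37 °C and 180 rpm, or with DMSO or RSV (25 μg mL−1) as controls. Orcinol assay: 100 μL sample plus 0.19% orcinol in 53% H2SO4, heated 30 min at 80 °C, cooled, read at 421 nm. At least three experiments in triplicate.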
# Pseudomonas aeruginosa [15] = experiment: Downregulation of PA5439 gene expression in Pseudomonas aeruginosa PAO1 assessed as fold decrease at 25 ug/ml by RT-qPCR analysis; format: functional; conditions: dose 25 µg/ml
smiles,measurement,setting,value
Cc1cccc(C#N)c1Cc1c[nH]c2ccccc12,fold change (FC),Pseudomonas aeruginosa [1],2.87
same,fold change (FC),Pseudomonas aeruginosa [2],9.71
same,inhibition,[3],Active; Strong Inhibition Observed
same,inhibition,Pseudomonas aeruginosa [4],Dose-dependent-effect
same,inhibition (INH),Pseudomonas aeruginosa [5],52%
same,inhibition (INH),Pseudomonas aeruginosa [6],64%
same,inhibition,Pseudomonas aeruginosa [7],Active
same,Activity,Pseudomonas aeruginosa [8],inactive
same,inhibition,[9],61%
same,inhibition,[10],60%
same,inhibition,[11],72%
same,inhibition at 6.25 µg/mL,Pseudomonas aeruginosa [12],32%
same,Activity,Pseudomonas aeruginosa [13],Dose-dependent-effect
same,Activity,Pseudomonas aeruginosa [14],23%
same,fold change (FC),Pseudomonas aeruginosa [15],10.87
